T cruzi inh = T. cruzi replication inhibition; T. cruzi beta-gal in NIH3T3, luminescence, 90 h; inhibition, % (concentration not given with the values); 300,000 compounds, 1.4% hits;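 active = mean inhibition across valid replicates above about 55%, limit read from the data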;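 also: signal also drops with host cell toxicity which is not excluded here; higher percent means less beta-gal luminescence so fewer parasites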
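compound dosing = single 50 nL compound addition per well in DMSO | material = NIH/3T3 host cells with β-galactosidase reporter T. cruzi | input = 5,000 host fibroblasts per well | timing = ≥90 h infection period, 3 h prior cell attachment | read-out basis = percent inhibition of parasite-derived β-gal signal | detection = GalScreen β-gal luminescence, detergent lysis, 60 min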
Lmaj promast = Leishmania major promastigote growth inhibition; 200,000 compounds, 9% hits; inhibition, % at 10 µM; Leishmania major promastigotes, resazurin fluorescence viability; in the data active = inhibition above about 50%;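 also: promastigotes grown with compound for 44 hours at 28 °C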
MPTP block = blocks calcium-induced mitochondrial swelling | isolated mouse mitochondria, Ca2+ swelling absorbance, 30 min | inhibition, % at 10 µM | 360,000 compounds, 1.4% hits;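 active = inhibition of 50% or more, scaled per plate between neutral and stimulator controls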
Lipid droplet = modulators of hepatic lipid droplet formation. AML12 mouse hepatocytes, oleate lipid droplets, BODIPY imaging. AID 1656. 240,000 compounds, 0.4% hits. inhibition, % at 6.5 µM;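 active = lipid droplet intensity inhibited by at least 50%, with more than 500 cells counted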
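Material – mouse AML12 hepatocyte cell line, fixed after treatment · Compound dosing – one dose, 6.5 µM compound · Times – compound with oleate, overnight · Measured by – Image-based BODIPY and DAPI two-channel analysis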
DTT redox prof = compounds producing H2O2 with reducing agent – biochemical, NIH compound library profiling, artefact control for MLSCN library redox annotation, primary screen; DTT-dependent redox cycling H2O2, phenol red/HRP absorbance; 100% = 100 µM peroxide control, 0% = buffer; 200,000 compounds, 0.03% hits; AID 878; activation, % at 10 µM;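 active = activation of at least 50% relative to the plate's high and low controls in the primary single-dose screen; inactive = activation below 50%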;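 also: compound incubated with DTT at 0.8 mM final as the reducing agent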
A number is an active result; i = inactive; ? = inconclusive; nt = no result shown. The entries come from a sample that favours hits as a whole.

SMILES | T cruzi inh | Lmaj promast | MPTP block | Lipid droplet | DTT redox prof
CCC(=O)NC(c1ccccc1)c1c(OC(C)=O)ccc2ccccc12 (stereo unspecified) | i | i | i | i | i
N#Cc1nc(-c2cccs2)oc1NCCN1CCOCC1 | i | i | i | nt | i
COc1ccc(C(=O)C2CCCN(Cc3c[nH]c4ccccc34)C2)c(OC)c1 (stereo unspecified) | i | 62 | i | i | i
O=c1c(Br)c(Br)cnn1-c1ccccc1 | nt | 101 | i | i | i
Fc1ccc(/C=N/Nc2ncnc3nc[nH]c23)cc1F | i | 50 | i | i | i
C#CCOCCOCCOCCNc1nc(N2CCN(C(=O)[C@H](CCC(=O)O)n3cc(C(N)CO)nn3)CC2)nc(N2CCN(C(=O)[C@H](CCC(=O)O)n3cc(C(N)[C@H](C)CC)nn3)CC2)n1 (stereo partly specified) | i | i | i | i | i
N=c1c2c(ncn1CCN1CCOCC1)Oc1ccc3ccccc3c1C2c1ccccc1 (stereo unspecified) | i | 99 | i | nt | i
O=C(COc1ccccc1Cl)NNC(=O)c1ccc(-n2cncn2)c([N+](=O)[O-])c1 | nt | nt | i | nt | nt
O=C(Oc1c(Cl)cc(Cl)c2cccnc12)c1cccs1 | 75 | i | i | i | i
Cc1cccc(OCC(=O)NCCCNC(=O)c2cnccn2)c1 | i | nt | i | i | nt
Cc1ccc(N2C(=N)/C(=C3/Nc4ccccc4S3)C(c3ccccc3)C2=O)cc1 (stereo unspecified) | nt | 100 | i | i | i
O=C(Cn1c(=O)n(Cc2ccco2)c(=O)c2c3c(sc21)CCCCC3)c1ccccc1 | i | i | i | nt | i
COC(=O)[C@@]1(Cc2ccc(OC)cc2)[C@H]2c3cc(C(=O)N4CCCC4)n(CCSCCO)c3C[C@H]2CN1C(=O)c1ccccc1 | nt | 51 | nt | i | i
CCCN(CCC)S(=O)(=O)c1ccc(NC(=O)COc2ccccc2)cc1 | i | 98 | i | i | i
COc1ccc(O)c(CN2CCN(C/C=C/c3ccccc3)CC2)c1 | i | 85 | i | nt | i
S=C(Nc1ccccc1)NC1CCN(Cc2ccccc2)CC1 | i | 91 | i | i | i
CCCS(=O)(=O)c1nc(S(=O)(=O)c2ccc(C)cc2)c(NCCCN(C)C)s1 | i | 95 | i | i | i
COC(=O)c1ccc(CN2CCN(CCc3ccccc3)C(CCO)C2)cc1 (stereo unspecified) | i | 91.3 | i | i | i
CN(C)CCCN(C(=O)c1ccc(S(=O)(=O)N(C)C)cc1)c1nc2ccc(F)cc2s1 | 67.3 | i | i | i | i
COC(CN(C(=O)CCl)C(C(=O)NC1CCCCC1)c1ccc(C)cc1)OC (stereo unspecified) | i | 72 | i | i | i
CC1CCc2c(c3ccccc3n2C(=O)CCl)C1 (stereo unspecified) | i | nt | i | i | nt
Cc1ccc(-c2csc(NC(=O)c3ccc([N+](=O)[O-])o3)n2)cc1 | 70 | nt | i | i | nt
CC(C)NC(=S)N/N=C/C1=CCC2CC1C2(C)C (stereo unspecified) | i | 100 | i | i | i
O=C(COc1ccc(C(=O)NCC2CCCO2)cc1)Nc1cccc(C(F)(F)F)c1 (stereo unspecified) | i | nt | i | nt | nt
Cc1ccc(-n2c(C)cc(/C=C3\SC(=O)NC3=O)c2C)cc1 | i | nt | i | i | nt
SMILES | T cruzi inh | Lmaj promast | MPTP block | Lipid droplet | DTT redox prof
CCC(=O)Nc1cc(=O)[nH]c2nc(-c3ccc(Cl)cc3)nn12 | i | nt | i | nt | nt
N#Cc1c(N)nc2c(c1N)CC(CCl)O2 (stereo unspecified) | i | 57 | i | i | nt
Cc1c2c(n3c(nc4ccccc43)c1C#N)N(CCCN(C)C)CC2 | 63.3 | i | i | i | i
Cc1ccc(S(=O)(=O)Nc2ccc(C(OC(=O)c3ccccc3[N+](=O)[O-])(C(F)(F)F)C(F)(F)F)cc2)cc1 | i | 100 | i | i | i
Cc1ccc(S(=O)(=O)/N=C(\c2ccccc2)N(C)S(=O)(=O)c2ccccc2)cc1 | i | 63 | i | i | i
Cc1ccccc1NS(=O)(=O)c1cc(C(=O)N2CCCC2)ccc1C | i | i | i | i | i
CC(=O)Nc1cnc(-c2cc(C)c(O)c(C)c2)cn1 | nt | nt | i | nt | nt
CC1=NNC(=O)/C1=C\c1cn(-c2ccccc2)nc1-c1ccccc1 | i | 100.4 | i | i | i
CC(C)NC(=O)N(C)C[C@H]1Oc2ccc(NS(=O)(=O)c3ccc(F)cc3)cc2C(=O)N([C@H](C)CO)C[C@@H]1C | nt | nt | i | nt | nt
COc1ccc(-c2nnc(SCc3nc4ccccc4s3)n2C(C)C)cc1 | i | 84 | i | i | i
CC(=O)c1ccc(N2CCN(c3ccc(S(=O)(=O)NCCN(C)C)cc3[N+](=O)[O-])CC2)cc1 | 59 | nt | i | i | nt
COc1cc(NS(=O)(=O)c2cc(C(=O)NCCc3ccccn3)ccc2OC)cc(OC)c1 | nt | nt | i | nt | nt
NC(N)=NS(=O)(=O)c1ccc(NC(=S)NC(=O)c2ccc3c(c2)OCO3)cc1 | i | i | i | i | i
CCCC(C)C(=O)Nc1nc(C)c(-c2csc(Nc3cc(OC)ccc3OC)n2)s1 (stereo unspecified) | i | 84 | i | nt | i
Cc1cc(OCCN2CC(C)OC(C)C2)ccc1[N+](=O)[O-] (stereo unspecified) | i | 76 | i | nt | i
O=[N+]([O-])/C(=C\Nc1ccccc1Cl)S(=O)(=O)c1ccccc1 | nt | i | i | nt | i
CCOc1ccccc1N1CCN(CC(=O)N(CC(C)C)c2c(N)n(CC(C)C)c(=O)[nH]c2=O)CC1 | i | i | i | i | i
COC(=O)C1CCN(C2CN(Cc3ccccc3)S(=O)(=O)C2)CC1 (stereo unspecified) | nt | nt | i | nt | nt
CN(C)CCCNC(=O)c1cc2sc3ccccc3c2s1 | ? | 92 | i | i | i
CCOC(=O)c1c(CN2CCN(C)CC2)n(C)c2cc(Br)c(OC)cc12 | i | 100.3 | i | i | i
CCOc1ccc2[nH]c(=O)c(CN(Cc3cccs3)Cc3nnnn3C(C)(C)CC)cc2c1 | 58 | 59 | i | nt | i
CCOC(=O)c1nnn(CC(=O)N2N=C(c3cccc4ccccc34)CC2c2ccccc2)c1C(=O)OCC (stereo unspecified) | i | 51.5 | i | i | i
CC(Nc1cc(N2CCNCC2)ccc1[N+](=O)[O-])c1ccccc1 (stereo unspecified) | i | 100 | i | i | i
CCOC(=O)c1cc(C(=O)NNC(=O)c2cccc([N+](=O)[O-])c2)c(C)nc1C | nt | nt | i | nt | nt
O=C(N/N=C/c1ccc([N+](=O)[O-])o1)c1cn(-c2ccccc2)nc1-c1ccc(Cl)cc1 | 64 | 76 | i | i | i
SMILES | T cruzi inh | Lmaj promast | MPTP block | Lipid droplet | DTT redox prof
Cc1sc(NC(=O)C2CCCC2)c(C#N)c1C | i | i | i | i | i
CCC12CN(C(=O)c3ccc(C)cc3)CC(CC)(CN(C(=O)c3ccc(C)cc3)C1)C2=O | i | 52 | i | i | i
COCc1c(CCl)cnc(C)c1O | i | i | i | i | i
COCC1CCN(C(=O)c2ccc3nc(Cc4cccc(Cl)c4)oc3c2)CC1 | nt | nt | i | nt | nt
OCCN1CCN(c2ncnc3sc(-c4ccccc4)cc23)CC1 | 62.1 | i | i | i | i
COCCN1C(=O)/C(=C/c2ccc(Oc3ccc([N+](=O)[O-])cn3)c(OC)c2)SC1=Nc1ccccc1 | i | 100 | i | i | i
COc1ccc(OC)c(Cc2nnc(CCC(=O)NC3C4CC5CC(C4)CC3C5)o2)c1 (stereo unspecified) | i | i | i | i | i
COc1ccc([C@H]2C[C@@H](O)C[C@@H](CCn3cc(-c4ccccc4)nn3)O2)cc1 | nt | nt | i | nt | nt
Cn1c(-c2ccc3c(c2)OCO3)cnc1NCc1cccc(Cl)c1 | i | 93.2 | i | nt | i
